An excerpt weighted towards active compounds, which were near 3.7% of everything screened.
MC4R antagonist – MC4R antagonists of cAMP signaling, primary screen, cell-based, TR-FRET, antagonist arm of biased-ligand search. Melanocortin receptor 4 (Homo sapiens), P32245. MC4R-expressing cells, MTII-stimulated cAMP, LANCE TR-FRET. inhibition, % at 6.5 µM. 0.48% of 360,000 active;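 active = inhibition above its plate's cutoff, the mean of tested wells on that plate plus 3 SD, cut at about 29% in these data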;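 note: 0% = Melanotan II alone and 100% = Melanotan II plus saturating MCL0020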
Target sequence (P32245 whole entry, looked up): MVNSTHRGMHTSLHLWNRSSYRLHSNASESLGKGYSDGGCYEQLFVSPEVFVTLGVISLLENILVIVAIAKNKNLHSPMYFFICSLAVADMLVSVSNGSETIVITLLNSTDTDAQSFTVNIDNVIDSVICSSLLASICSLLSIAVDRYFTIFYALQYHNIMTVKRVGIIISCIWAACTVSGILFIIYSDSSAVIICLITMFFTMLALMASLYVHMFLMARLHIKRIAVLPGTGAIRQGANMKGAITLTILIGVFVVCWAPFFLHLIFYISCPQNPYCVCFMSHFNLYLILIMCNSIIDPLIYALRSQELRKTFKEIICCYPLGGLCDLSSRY
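system = U2OS cells with stable human MC4R expression | also added = Melanotan II challenge after compound preincubation | dosing = one concentration, 6.5 µM nominal | incubation = compound 30 min, challenge 1 h, detection 1 h | measured by = TR-FRET with Eu-cAMP and labeled anti-cAMP, 671 nm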
EBI2 antag – EBI2 receptor antagonists, beta-arrestin recruitment, primary screen, cell-based, luminescence, 7a,25-OHC stimulation, uHTS | G-protein coupled receptor 183 (Homo sapiens), P32249 | 7a,25-OHC stimulated | inhibition, % at 5 µM | 0.81% of 360,000 active; in the data active = inhibition above about 38%;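 note: enzyme fragment complementation signal reports receptor beta-arrestin coupling in cells; 0% = agonist plus DMSO wells and 100% = wells without agonist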
Granule exo inh – LAMP-1 surface exposure blockers, TALL-104 cells – cell-based, flow cytometry, MLPCN library, primary screen; 0.66% of 360,000 active; AID 651702, 2012; TALL-104 LAMP-1 surface exposure; cells stimulated with thapsigargin and PMA; inhibition, % at 10 µM;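 active = inhibition above about 55%, limit read from the data; inconclusive = no clear call, values can overlap the other calls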
MC4R ag barr – MC4R agonists recruiting beta-arrestin, primary screen, cell-based, luminescence, agonist arm of biased-ligand search | U2OS MC4R beta-arrestin complementation; percent of melanotan II response, DMSO zero | activation, % at 8.9 µM | Melanocortin receptor 4 (Homo sapiens), P32245 | 0.98% of 360,000 active | AID 540308, 2011;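 active = activation above a per-plate cutoff, the mean activation of sample wells on that plate plus 3 SD, cut at about 8% in these data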
Myeloid diff MLP – induction of myeloid progenitor differentiation, primary screen, cell-based, flow cytometry, MLPCN library | ER-HoxA9 myeloid progenitors, lysozyme-GFP differentiation | calls only at 10 µM | 1% of 360,000 active | AID 624256, 2012;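 active = normalized GFP-positive differentiation at or above the plate's own cutoff, the solvent-only control mean plus 3 SD; inconclusive = no clear call, values can overlap the other calls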;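 note: cells exposed to compound for four days before flow analysis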
U2OS cAMP counter – nonselective cAMP signaling inhibitors, parental cells, counter-screen for MC4R biased antagonist project, cell-based, TR-FRET, U2OS, forskolin, triplicate | shares compounds with MC4R antagonist | LANCE TR-FRET | inhibition, % at 6.5 µM | 26% of 1,600 active | AID 602193, 2012;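 active = mean inhibition over triplicates above the low-control well mean plus 3 SD, set per campaign, cut at about 13% in these data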;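 note: signal is single emission at 671 nm which falls as cellular cAMP rises; 0% = forskolin-stimulated wells and 100% = buffer without forskolin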
MC4R cAMP antag – MC4R cAMP antagonists, retest, confirmation, cell-based, TR-FRET; shares compounds with MC4R antagonist; MC4R-expressing cells, MTII-stimulated cAMP; inhibition, % at 6.5 µM; 27% of 1,600 active; AID 602195, 2012; in the data active = inhibition above about 29%;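 note: 0% = agonist stimulated wells alone and 100% = agonist stimulated wells plus saturating reference antagonist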
Starred values were filed as active, the others as inactive; i = inactive; ? = inconclusive; . = no result shown; + = active, no number.

SMILES	MC4R antagonist	EBI2 antag	Granule exo inh	MC4R ag barr	Myeloid diff MLP	U2OS cAMP counter	MC4R cAMP antag
COc1ccc(CN2C(=O)CN(S(C)(=O)=O)CC2(C)C(=O)NC(C)C)cc1 (centres undefined)	.	-6	2	.	i	.	.
CCOc1ccccc1NC(=O)COc1cccnc1[N+](=O)[O-]	-5	1	3	-3	i	.	.
COc1ccc2c(c1)c(CC(=O)Nc1ccc(C(C)=O)cc1)c(C)n2C(=O)c1ccc(Cl)cc1	29*	19	2	0	i	0	7
Cc1nc2nc(C)n(CCN3CCOCC3)c(=O)c2c(-c2cccc([N+](=O)[O-])c2)c1C(=O)CCCCCCCCCCN1CCC(c2ccccc2)(c2ccccc2)CC1	23	7	3	0	.	.	.
Cc1cc(C)n2nc(C(=O)NNC(=O)c3ccc(Cl)cc3)nc2n1	36*	8	-2	-1	i	0	3
Cc1ccc(F)c(S(=O)(=O)NC(=O)C2(C)CCN2C(=O)CC(c2ccccc2)c2ccccc2)c1 (centres undefined)	4	-3	18	1	i	.	.
Cc1cccc2c1NC(=O)/C2=C\C(=O)c1cccs1	30*	43*	4	-1	i	3	4
Cc1cc(C)c(NC(=O)c2ccc3c(c2)C(=O)N(Cc2cccnc2)C3=O)c(C)c1	11	-5	0	0	i	.	.
O=C1OCc2cc(NC(=O)C3CCCO3)ccc21 (centres undefined)	3	3	-10	-1	i	.	.
O=C(N/N=C/c1ccncc1)c1cccc(NC(=O)c2ccccc2Cl)c1	6	0	-5	-1	i	.	.
O=C(C(=S)N1CCOCC1)c1c[nH]c2ccccc12	30*	-1	-2	3	i	3	2
CC(C)n1nnnc1C1c2ccccc2C(=O)N1Cc1cccs1 (centres undefined)	.	-8	-1	.	i	.	.
CC(C)[C@H](CN1CCC[C@H]1CN1C(N)=NC[C@H]1C(C)C)N1C[C@@H](Cc2ccccc2)N(CCCC2CCCC2)C1=N	30*	-8	3	0	i	-3	27
C[C@H](NC(=O)c1nc[nH]c1C(=O)N[C@@H](Cc1ccccc1)C(=O)OCc1ccccc1)C(=O)OC(C)(C)C	34*	-15	-1	8	i	8	11
Cc1c(NC(=O)Nc2cccc(C#N)c2)c(=O)n(-c2ccccc2)n1C	5	9	-21	-1	i	.	.
Cc1nc2c(sc3nc(N4CCOCC4)c4c(c32)CC(C)(C)OC4)c(-c2ccccc2)c1C(=O)O	40*	14	-2	0	i	12	20
CCOc1cc(/C=N/Nc2nc(-c3cccs3)c(NC(C)=O)s2)ccc1O	7	-9	7	0	i	.	.
CC(C)(C)OC(=O)NCCCCCNC(=O)c1nc[nH]c1C(=O)NCC(=O)OCc1ccccc1	46*	-29	-3	-1	?	3	1
CC(=O)Nc1cccc(OC(=O)COc2ccc(Br)cc2)c1	29*	-10	-1	2	i	-1	4
N/C(CC(=O)Nc1ccc(F)c(Cl)c1)=N\OC(=O)c1cccs1	36*	-12	-2	0	i	-4	4
Cc1cc(NC(=O)CSc2nc3ccccc3cc2C#N)no1	51*	1	4	0	i	7	0
CC(C)(C)Nc1nc(Cl)nc(N(C#N)CN2C(=O)c3ccccc3S2(=O)=O)n1	35*	7	14	-1	i	25*	51*

Screens as filed in PubChem BioAssay.
